KCNQ1 act: human KCNQ1 channel potentiation or activation. actives 0.35% (n = 310,000). B-score at 10 µM. CHO-K1 KCNQ1, thallium flux FluxOR fluorescence; stronger effect = higher value. P51787;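 active means fluorescence ratio B-score, a plate-corrected score, at least three library SD, with initial intensity B-score within 5 SD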
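Doses: Single concentration per compound, DMSO matched to controls | Test system: KCNQ1-transfected CHO-K1 cells | Timing: 90 min dye loading and 20 min compound exposure, both at room temperature | Measured by: Kinetic FluxOR thallium fluorescence, 10-s 1-Hz baseline, 110-s post-stimulus read | Medium: Assay buffer with matched DMSO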
KCNK3 inh: human KCNK3 channel inhibition, primary screen | CHO-KCNK3 thallium flux, FluxOR fluorescence; stronger effect = lower value | B-score at 10 µM | actives 0.84% (n = 340,000);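 active means B-score under library mean minus 4 SD, starting fluorescence ratio at most library mean plus 5 SD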;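 further: more negative B-score means stronger inhibition of thallium flux through KCNK3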
Target sequence (O14649 whole entry, looked up): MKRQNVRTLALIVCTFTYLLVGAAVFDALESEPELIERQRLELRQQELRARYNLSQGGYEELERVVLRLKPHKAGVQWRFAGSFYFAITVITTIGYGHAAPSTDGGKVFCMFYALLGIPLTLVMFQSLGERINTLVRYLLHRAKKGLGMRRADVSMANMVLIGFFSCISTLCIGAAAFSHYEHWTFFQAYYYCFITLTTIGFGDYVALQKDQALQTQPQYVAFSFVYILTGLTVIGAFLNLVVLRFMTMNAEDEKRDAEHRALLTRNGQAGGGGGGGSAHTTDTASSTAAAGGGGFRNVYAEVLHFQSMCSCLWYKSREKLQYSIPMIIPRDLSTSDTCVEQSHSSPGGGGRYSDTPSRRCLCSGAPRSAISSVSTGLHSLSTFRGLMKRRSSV
hERG rescue: compounds protecting human hERG from proarrhythmic drug block. Q12809. CHO-hERG, FluxOR thallium flux, dofetilide IC70 present. activation (rescue from dofetilide block), less the hit threshold, % at 10 µM. actives 0.51% (n = 310,000). AID 1511;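 active means activation above the mean of controls blocked by dofetilide plus 5 SD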;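 further: thallium influx through hERG after potassium depolarization seen as dye fluorescence rise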
KCNQ1 inh: blocks the human KCNQ1 potassium channel; B-score at 10 µM; actives 1.3% (n = 310,000); CHO-K1 KCNQ1, FluxOR thallium flux fluorescence; stronger effect = higher value; P51787; AID 2642;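 active means compounds whose thallium flux B-score, printed positive for inhibition, exceeds three library SD while starting fluorescence stays within three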;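 further: channel opened by potassium depolarization with thallium stimulus after 20 min compound exposure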
KCNK9 inh: blocks the human KCNK9 two-pore domain potassium channel; Q9NPC2; HEK293 KCNK9, FluxOR thallium flux fluorescence; stronger effect = lower value; AID 488922; actives 1.2% (n = 310,000); B-score at 10 µM;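 active means ratio B-score over 3 SD below the library mean, with starting fluorescence within 5 SD of its mean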;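 further: negative B-score means less thallium flux so channel inhibition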
Kir21 block: Kir2.1 (mouse) channel inhibition; HEK293-Kir2.1, FluxOR thallium flux fluorescence; stronger effect = lower value; actives 0.85% (n = 310,000); P35561; B-score at 10 µM; AID 1672;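 active means fluorescence ratio B-score at or below minus 3 SD of library scores, with starting-brightness B-score within 2 SD, cut at about -4.2 in these data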;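 further: channel flux triggered by added potassium and thallium sulfate stimulus; B-score of peak minus minimum fluorescence over baseline after thallium stimulus; more negative B-score means stronger Kir2.1 block with less thallium influx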
KCNK9 inh conf: human KCNK9 inhibitor confirmation; inhibition, % at 10 µM; actives 43% (n = 4,900); shares compounds with KCNK9 inh; AID 492992; HEK293 KCNK9 cells, FluxOR thallium flux fluorescence;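 active means thallium signal inhibited by more than 5 SD of the compound-free buffer control wells, on both duplicate plates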;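 further: 0% = assay buffer control wells without compound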
Kir21 sel: tests whether KCNK9 modulators also affect mouse Kir2.1; shares compounds with KCNK9 inh; Kir2.1 cells, FluxOR thallium flux fluorescence; inhibition, % at 10 µM; actives 4% (n = 4,900); AID 492993;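 active means thallium signal drop more than 5 SD beyond the mean of the no-compound control wells, seen in both duplicate plates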;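 further: signal is fluorescence rise after thallium addition divided by baseline fluorescence; plate controls were assay buffer only for no effect and full block by chlorpromazine control for full effect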
KCNK9 uninduced: second counter-screen for KCNK9 modulators: effect in non-induced cells; non-induced KCNK9-HEK293, FluxOR thallium flux; inhibition, % at 10 µM; shares compounds with KCNK9 inh; actives 40% (n = 4,900); AID 492997;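 active means thallium signal drop beyond 5 SD of the untreated control mean, on both duplicate plates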;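 further: plate controls were buffer only IC0 wells for no effect and SID17386958 at its maximal inhibitory level for full effect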
The depositor's hits bear a star; i = inactive; . = no result shown. Rows were chosen to be rich in hits. Some 3.7% of all compounds tested hit in one or more screens of this group.

SMILES	KCNQ1 act	KCNK3 inh	hERG rescue	KCNQ1 inh	KCNK9 inh	Kir21 block	KCNK9 inh conf	Kir21 sel	KCNK9 uninduced
N#CCC(=O)N/N=C/c1cc(Br)ccc1OCc1cccc2ccccc12	i	i	-5	i	-10*	0.01	47%*	i	26%*
COc1ccc(-n2nc(C(=O)NCC(=O)N3CCC(C)CC3)c3ccccc3c2=O)cc1Cl	i	i	-8	i	i	0.5	i	i	i
CCN1CCN(CCCNC(=O)c2cc3c(s2)-c2ccccc2OC3)CC1	i	i	-11	i	i	-1.5	.	.	.
COc1cc(C(C)=O)ccc1OCC(=O)Nc1ccccc1N1CCCCC1	i	i	-5	i	i	0.3	.	.	.
CCn1ncc(Br)c1C(=O)Nc1ccccc1C(=O)OC	i	i	-24	i	i	0.21	.	.	.
CCS(=O)(=O)c1nc(S(=O)(=O)c2ccc(Cl)cc2)c(N2CCC(C(N)=O)CC2)s1	i	i	-4	i	i	1.4	.	.	.
Cc1ccc(COC(=O)c2cccc(S(=O)(=O)N3CCCCCC3)c2)cc1	.	i	.	.	.	.	.	.	.
CN(CC(=O)Nc1ccccc1Br)C(=O)CCCSc1nc2ccccc2[nH]1	i	i	-12	i	i	1	.	.	.
CCC(NC(=O)c1cccc(Cn2cc([N+](=O)[O-])cn2)c1)c1ccc(C(C)C)cc1 (centres undefined)	i	i	-9	i	-14*	-2.1	62%*	i	42%*
N#CC1(NC(=O)COC(=O)c2nccnc2N)CCCCC1	i	i	-9	i	i	-1.2	.	.	.
CCOC(=O)C1(CCOc2ccccc2)CCN(Cc2ccncc2)CC1	i	i	-9	i	i	-0.04	.	.	.
Cc1[nH]n2c(=O)cc(C(C)C)nc2c1-c1ccccc1	i	i	-3	i	i	-0.85	.	.	.
COc1c(C)cc(C(=O)C2CCCN(C(=O)/C=C/c3ccccn3)C2)cc1C (centres undefined)	i	i	-16	i	i	-0.45	i	i	i
N#Cc1cccc(N=c2ssnc2Cl)c1	i	i	5.2*	i	i	-2	i	i	i
Fc1ccccc1N1CCN(C2CCCN(Cc3ccccc3C(F)(F)F)C2)CC1 (centres undefined)	i	i	-13	i	i	0.66	i	i	i
O=C(COC(=O)c1c2c(nc3ccccc13)CCCC2)Nc1ccc2c(c1)OCO2	i	i	-31	i	-12*	-0.02	48%*	i	i
O=C(c1cccs1)c1no[n+]([O-])c1C(=O)c1cccs1	i	i	-33	9*	-11*	-11	44%*	36%*	52%*
O=C(OCC1OC(n2ncc(=O)[nH]c2=O)C(OC(=O)c2ccccc2)C1OC(=O)c1ccccc1)c1ccccc1 (centres undefined)	i	i	-24	i	i	-0.49	i	i	33%*
Nc1ccc(C(=O)OCC(=O)NC(=O)c2ccccc2)cc1[N+](=O)[O-]	i	i	-15	i	i	-1.1	.	.	.
CCC(C)(C)n1nnnc1C(c1ccc2ncccc2c1)N1CCN(c2nc3ccccc3s2)CC1 (centres undefined)	i	i	-7	i	-15*	0.04	47%*	i	45%*
O=C1C(Cl)=C(NC2CCCCC2)C(=O)N1Cc1ccccc1	i	i	-8	i	i	-0.45	i	i	i
Cn1cc(/C=N/n2cnc3sc4c(c3c2=O)CCCC4)c2ccccc21	i	i	-14	i	i	0.01	i	i	i
CC(C)(C)c1ccc(SCCc2cccnc2)cc1	i	i	0	i	i	-0.54	i	i	i
CCOc1ccccc1NC(=O)COC(=O)c1cccc(-c2ccc(OC(C)=O)cc2)c1	i	i	-9	i	-10*	-2.2	i	i	32%*
CCN1CCN(CCNC(=O)c2ccc3c(c2)N(Cc2cccc(Cl)c2)C(=O)c2ccccc2S3=O)CC1 (centres undefined)	i	i	-8	i	i	-0.01	.	.	.
SMILES	KCNQ1 act	KCNK3 inh	hERG rescue	KCNQ1 inh	KCNK9 inh	Kir21 block	KCNK9 inh conf	Kir21 sel	KCNK9 uninduced
COc1ccc(Oc2nc(-c3ccccc3)ncc2C(=O)O)cc1	i	i	-3	i	i	-0.02	.	.	.
Cc1cc(C2N=C(N)Nc3nc4ccccc4n32)c(C)n1-c1ccccc1Cl (centres undefined)	i	i	-11	i	-8.7*	-0.19	52%*	i	39%*
COc1ccc(C(=O)CSc2nc(C(C)(C)C)nc3ccccc23)cc1	i	i	-4	i	-10*	0.69	46%*	35%*	30%*
CCOC(=O)C1=C(COC(=O)/C=C/c2cccc(F)c2)NC(=O)NC1C (centres undefined)	.	i	.	.	.	.	.	.	.
COc1ccc(NC(=O)CN2CCN(c3c(C)cccc3C)CC2)cc1	i	i	-8	i	i	0.65	i	i	i
Cc1cccc(C(=O)N2CCCC(N3CCN(c4cccc(Cl)c4)CC3)C2)n1 (centres undefined)	i	i	-10	i	i	-2.2	i	i	i
CCCC(=O)NC(Nc1cccc(C(F)(F)F)c1)C(Cl)(Cl)Cl (centres undefined)	i	i	-6	8*	-8.8*	-1.8	32%*	i	26%*
CC(NC(=S)NC(=O)c1ccccc1)c1ccccc1 (centres undefined)	i	i	-5	i	i	-0.07	i	i	i
CC(=O)C1=C(C)NC(SCC(=O)c2cc(Cl)ccc2Cl)=C(C#N)C1c1ccco1 (centres undefined)	i	-14*	-6	11*	-14*	1.1	74%*	i	35%*
CCc1ccc(/C=C2\SC(=S)N(CCCC(=O)Nc3ccc(C(=O)O)cc3)C2=O)cc1	i	i	-4	i	i	2.8	i	i	i
COCCN1CN=C(Nc2nc3ccccc3s2)NC1	i	i	-10	i	i	0.43	.	.	.
Cc1cccc(N2CCN(Cc3nc(-c4cccc(Cl)c4)oc3C)CC2)n1	i	i	-17	i	i	-1.8	i	i	i
CCOc1ccccc1NC(=O)CSc1nc2ccccc2nc1N1CCCC1	i	i	-16	6*	-8.6*	-0.09	i	i	i
O=C(Nc1cccc(-c2csc(Nc3ccccc3)n2)c1)c1ccccc1	i	i	-19	i	i	1.5	i	i	i
Cc1nc(-n2ncc(C#N)c2N)c2c3c(sc2n1)CCC3	i	i	-7	i	i	-0.01	.	.	.

Screens (PubChem)
